Data on 21 molecules can be found in ChEMBL document CHEMBL1142519, “Synthesis and antiprotozoal activity of cationic 2-phenylbenzofurans” (J Med Chem, 2008).

One data set has as its system Plasmodium falciparum. Briefly: Antiplasmodial activity against chloroquine-resistant Plasmodium falciparum K1. The format is functional, organism-based. The method, boiled down:
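In vitro IC50 against chloroquine-resistant P. falciparum K1, reported as the average of duplicate determinations.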

Another data set deals with L6. Briefly: Cytotoxicity against rat L6 cells. The format is cell-based. The method, boiled down: (§1)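 IC50 values in µM, each the average of duplicate determinations. Parasites were T. b. rhodesiense STIB900 and axenic amastigotes of L. donovani MHOM/SD/62/1S-CL2D. Cytotoxicity was run on rat L6 myoblast cells.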
The nature of data set [1]: Selectivity index, ratio of IC50 for rat L6 cells to IC50 for chloroquine-resistant Plasmodium falciparum K1. Particulars: read-out: Ratio IC50. Format: toxicity, cell-based. The method, boiled down:
(§2)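 Ratio of the L6 rat myoblast cytotoxicity IC50 to the IC50 against the parasite named in the line. Each IC50 is the average of duplicate determinations.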

Data set [2] can be described thus: Selectivity index, ratio of IC50 for rat L6 cells to IC50 for Trypanosoma brucei rhodesiense STIB 900. Format: toxicity, cell-based. Particulars: read-out: Ratio IC50. The gist of the method: as §2
The test system of a further data set is Leishmania donovani. Briefly: Antileishmanial activity against Leishmania donovani MHOM/SD/62/1S-CL2D axenic amastigotes. Format: functional, organism-based. The method, boiled down:
as §1

Data set [3] in a line: Selectivity index, ratio of IC50 for rat L6 cells to IC50 for Leishmania donovani MHOM/SD/62/1S-CL2D. The conditions noted are these: read-out: Ratio IC50. The format is toxicity, cell-based. The gist of the method: as §2
The subject of data set [4] is Trypanosoma brucei rhodesiense. Briefly: Antitrypanosomal activity against Trypanosoma brucei rhodesiense STIB 900 bloodstream trypomastigotes. Format: functional, organism-based. The method, boiled down: as §1
For data set [5], the system named is Trypanosoma brucei rhodesiense. Briefly: Antitrypanosomal activity against Trypanosoma brucei rhodesiense STIB 900 infected acute mouse model assessed as survival time at 5 mg/kg, ip administered daily for 4 days. Format: functional. The conditions noted are these: route intraperitoneal. The method, boiled down:
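STIB900 acute mouse model of T. b. rhodesiense infection, with intraperitoneal dosing. Read-out is the average days of survival of treated mice. Cures are counted as mice that survive and stay parasite-free for 60 days.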

Structures are written as SMILES. A value given as a limit tells only on which side of the number the result lay.

One may read the IC50 as the concentration needed to halve the response being measured. As for `c1c[nH]c(-c2ccc(-c3cc4cc(-c5ncc[nH]5)ccc4o3)cc2)n1`, the IC50 was 33 nM in the data set on Plasmodium falciparum, 3300 nM in the data set on L6, over 100000 nM with Leishmania donovani and 606 nM in data set [4]. Also, the selectivity ratio in data set [1] is 100; in data set [2], 5; in data set [3], under 0.03.
Consider `c1ccc2[nH]c(-c3ccc(-c4cc5cc(C6=NCCN6)ccc5o4)cc3)nc2c1`, for which the half-inhibitory concentration (IC50) in the data set on Plasmodium falciparum was 61 nM; with L6 it was 59300 nM; with Leishmania donovani it was over 100000 nM; in data set [4] it was 228 nM. The selectivity ratio in data set [1] was 972; in data set [2], 260; in data set [3], under 0.6.
Turning to `CC(C)NC(=N)c1ccc(O)c(-c2cc3ccc(C(=N)NC(C)C)cc3o2)c1`, the IC50 in the data set with Plasmodium falciparum is 636 nM; in the data set on L6 it was over 187000 nM; in the data set on Leishmania donovani, over 100000 nM; in data set [4] it was 5100 nM. Moreover, the selectivity ratio in data set [1] was over 294; in data set [2], over 37.
For `N=C(N)c1ccc(O)c(-c2cc3ccc(C(=N)N)cc3o2)c1`, the Survival in data set [5] is over 36 days. For the same molecule, the half-inhibitory concentration (IC50) came out at 378 nM in the data set on Plasmodium falciparum, 164000 nM in the data set with L6, 41000 nM in the data set on Leishmania donovani and 29 nM in data set [4]. Also, the figures for the selectivity ratio in data set [1], in data set [2] and in data set [3] were 434, 5660 and 4, respectively.
As for `N=C(N)c1cccc(-c2cc3cc(C(=N)N)ccc3o2)c1`, the IC50 in the data set with Plasmodium falciparum was 19 nM; in the data set with L6, 21200 nM; in the data set with Leishmania donovani, 5800 nM; in data set [4], 24 nM. Besides, the selectivity ratio stood at 1120 in data set [1], 883 in data set [2] and 4 in data set [3].
As to `CC(C)NC(=N)c1cccc(-c2cc3ccc(C(=N)NC(C)C)cc3o2)c1`, the IC50 is 59 nM in the data set with Plasmodium falciparum, over 200000 nM with L6, 24000 nM in the data set on Leishmania donovani and 534 nM in data set [4]. Besides, the selectivity ratio in data set [1] is over 3390; in data set [2] it was over 375; in data set [3], over 8.
On to `C[C@@H]1CC[C@H]2[C@@H](C)C(=O)O[C@@H]3O[C@@]4(C)CC[C@@H]1[C@]32OO4` [ARTEMISININ], for which the selectivity ratio in data set [1] came to 75000.
As to `c1cc(C2=NCCN2)cc(-c2cc3ccc(C4=NCCN4)cc3o2)c1`, the IC50 with Plasmodium falciparum was 205 nM; in the data set on L6 it was 12800 nM; in the data set with Leishmania donovani it was over 100000 nM; in data set [4], 333 nM. Besides, the selectivity ratio in data set [1] was 62; in data set [2] it was 38; in data set [3] it was 0.1.
Consider `CC(C)NC(=N)c1ccc(O)c(-c2cc3cc(C(=N)NC(C)C)ccc3o2)c1`, for which the IC50 is 516 nM in the data set with Plasmodium falciparum, over 180000 nM in the data set with L6, 40000 nM with Leishmania donovani and 1000 nM in data set [4]. Moreover, the selectivity ratio in data set [1] is over 349; in data set [2], over 179; in data set [3], over 5.
Regarding `COc1cc(C(=N)NC(C)C)cc2cc(-c3ccc(C(=N)NC(C)C)cc3)oc12`, the IC50 with Plasmodium falciparum was 48 nM; with L6, over 190000 nM; in the data set on Leishmania donovani, 15000 nM; in data set [4] it was 90 nM. The selectivity ratio in data set [1] is over 3960; in data set [2], over 2110; in data set [3], over 12.
Consider `COc1cc(C(=N)N)ccc1-c1cc2cc(C(=N)N)ccc2o1`, for which the Survival in data set [5] was over 47 days. In addition, the IC50 in the data set with Plasmodium falciparum came out at 3 nM; in the data set on L6 it was 157000 nM; in the data set on Leishmania donovani, 2000 nM; in data set [4], 3 nM. For the same molecule, the selectivity ratio came out at 52300 in data set [1], 52300 in data set [2] and 80 in data set [3].
In the case of `COc1ccc(C(=N)N)cc1-c1cc2cc(C(=N)N)ccc2o1`, the Survival in data set [5] was over 57 days. Besides, the IC50 in the data set with Plasmodium falciparum turned out to be 40 nM; in the data set on L6, 179000 nM; with Leishmania donovani, 5700 nM; in data set [4], 2 nM. Also, the selectivity ratio in data set [1] came out at 4480; in data set [2], 89500; in data set [3] it was 31.
`COc1ccc(C(=N)N)cc1-c1cc2ccc(C(=N)N)cc2o1`: in data set [5], the Survival is over 48 days. Besides, the IC50 in the data set on Plasmodium falciparum is 18 nM; in the data set with L6, 128000 nM; in the data set on Leishmania donovani, 3600 nM; in data set [4], 11 nM. In addition, the selectivity ratio turned out to be 7110 in data set [1], 11600 in data set [2] and 36 in data set [3].
`COc1cc(C2=NCCN2)ccc1-c1cc2cc(C3=NCCN3)ccc2o1`: the half-maximal inhibitory concentration (IC50) in the data set with Plasmodium falciparum was determined as 31 nM; in the data set on L6, 7400 nM; in the data set with Leishmania donovani, 60000 nM; in data set [4] it was 247 nM. Besides, the selectivity ratio in data set [1] amounted to 239; in data set [2], 30; in data set [3], 0.1.
For the molecule `COc1ccc(C(=N)NC(C)C)cc1-c1cc2cc(C(=N)NC(C)C)ccc2o1`, the IC50 is 250 nM with Plasmodium falciparum, over 179000 nM in the data set with L6, 25000 nM with Leishmania donovani and 155 nM in data set [4]. The selectivity ratio in data set [1] is over 716; in data set [2], over 1160; in data set [3], over 7.
For the molecule `COc1ccc(C(=N)NC(C)C)cc1-c1cc2ccc(C(=N)NC(C)C)cc2o1`, the 50% inhibitory concentration (IC50) in the data set with Plasmodium falciparum was 293 nM; with L6 it was over 175000 nM; in the data set on Leishmania donovani, 54000 nM; in data set [4], 929 nM. The selectivity ratio in data set [1] was over 597; in data set [2], over 188; in data set [3] it was over 3.
For `c1cc(-c2cc3ccc(C4=NCCN4)cc3o2)ccc1C1=NCCN1`, the half-inhibitory concentration (IC50) is 109 nM with Plasmodium falciparum, 4500 nM in the data set on L6, over 50000 nM in the data set on Leishmania donovani and 319 nM in data set [4]. Besides, the selectivity ratio in data set [1] is 41; in data set [2] it was 14; in data set [3] it was under 0.1.
As to `CC(C)NC(=N)c1cccc(-c2cc3cc(C(=N)NC(C)C)ccc3o2)c1`, the IC50 with Plasmodium falciparum is 331 nM; in the data set on L6, over 199000 nM; with Leishmania donovani, 13000 nM; in data set [4], 473 nM. Further, the selectivity ratio in data set [1] is over 601; in data set [2] it was over 421; in data set [3], over 15.
Consider `c1cc(C2=NCCN2)cc(-c2cc3cc(C4=NCCN4)ccc3o2)c1`, for which the half-inhibitory concentration (IC50) in the data set with Plasmodium falciparum stood at 76 nM; in the data set with L6, 33900 nM; in the data set on Leishmania donovani, 24000 nM; in data set [4] it was 78 nM. Besides, the results for the selectivity ratio in data set [1], in data set [2] and in data set [3] were 446, 435 and 1.5, respectively.
Consider `N=C(N)c1ccc(OCCCCCOc2ccc(C(=N)N)cc2)cc1` [PENTAMIDINE], for which the Survival in data set [5] is over 45 days. In addition, the IC50 with Leishmania donovani came out at 1800 nM.
As to `Oc1ccc(C2=NCCN2)cc1-c1cc2cc(C3=NCCN3)ccc2o1`, the concentration for half-maximal inhibition (IC50) with Plasmodium falciparum was 23 nM; in the data set with L6 it was over 199000 nM; with Leishmania donovani, 57000 nM; in data set [4] it was 227 nM. For the same molecule, the selectivity ratio in data set [1] is over 8650; in data set [2], over 877; in data set [3] it was 4.
